Here are results for one compound from ChEMBL document CHEMBL4325827, “Bifidenone: Structure-Activity Relationship and Advanced Preclinical Candidate” (J Med Chem, 2018).

Each structure is given as a SMILES string. Where only a bound is given, the exact number is not on record here.

Series [1] in a line: Plasma concentration in Crl:NU(NCr)-Foxn1 nu mouse xenografted with human NCI-H460 cells at 40 mg/kg, ip injected via vehicle solution measured at 1 hr post injection by LC-MS analysis. In kind it is ADME, organism-based. As to conditions: in vivo; call rule not given here. An outline of the steps: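 Male Nu/Nu mice, some bearing NCI-H460 or LOX-IMVI xenografts, given a single ip dose at 3 mL/kg. Organic vehicle components were dissolved first, with the aqueous part added gradually. Mice were euthanized at 1 h or 3 h. Cardiac blood was taken into NaEDTA/NaF plasma separator tubes. Quantification used loratadine internal standard against a spiked blank-plasma curve. Tumours were run as duplicate ~200 mg samples homogenized in 3% SDS and extracted twice with ethyl acetate, assuming 1 g tissue = 1 mL.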
On the technique in general: In xenograft studies the graft and the host belong to different species.

Series [2] is described as follows: Toxicity in Crl:NU(NCr)-Foxn1 nu mouse xenografted with human […] cells assessed as mortality at 60 mg/kg, ip qd administered for 3 consecutive days followed by 2 days of rest for 3 cycles. In kind it is organism-based. As to conditions: in vivo, 48 h. Summed up: (§1)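 Female athymic nude mice bearing subcutaneous NCI-H522 xenografts started from tumor fragments kept by continuous in vivo passage. Mice were grouped once tumors reached about 75-200 mm3. Dosing was ip at 5-10 mL/kg in 22% ethanol, 38% PEG400, 40% 20 mM Na citrate pH 5.0. Deaths per group were recorded with maximum mean bodyweight loss.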

Series [3] concerns OVCAR-4. Kind of series: Antiproliferative activity against taxane-resistant human OVCAR4 cells after 72 hrs by CellTiter 96 aqueous nonradioactive cell proliferation assay. In kind it is functional, cell-based. As to conditions: OVCAR-4, 72 h. Summed up:
(§2)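 Antiproliferation in cultured tumour cells, at least 3 replicate wells per concentration per experiment. NCI-H460 came from ATCC. M14, NCI/ADR-RES, OVCAR-4, HCT-15, ACHN and SF-295 came from the National Cancer Institute. IC50 reported from single experiments where no SD is given.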

Series [4] has as its system UO-31. Kind of series: Potency index, ratio of paclitaxel IC50 to compound IC50 for taxane-resistant human UO31 cells after 72 hrs by CellTiter 96 aqueous nonradioactive cell proliferation assay. In kind it is functional.
In series [5] the test system is ACHN. Kind of series: Potency index, ratio of paclitaxel IC50 to compound IC50 for taxane-resistant human ACHN cells after 72 hrs by CellTiter 96 aqueous nonradioactive cell proliferation assay. In kind it is functional.
The nature of series [6]: Toxicity in Crl:NU(NCr)-Foxn1 nu mouse xenografted with human […] cells assessed as maximum body weight loss at 40 mg/kg, ip qd administered for 3 consecutive days followed by 2 days of rest for 3 cycles measured after 7 days post dose relative to control. In kind it is organism-based. As to conditions: in vivo, 168 h. An outline of the steps: (§3)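 Female athymic nude mice bearing subcutaneous xenografts, started from cultured cells (NCI-H460, Calu-6, NCI-H69, LOX-IMVI) or from serially passaged tumour fragments (NCI-H522). Mice were grouped into vehicle and treatment arms at tumour volumes of about 75-200 mm3. Dosing was ip at 5-10 mL/kg in 22% ethanol, 38% PEG400, 40% 20 mM Na citrate pH 5.0. Caliper volumes were taken as (length × width2)/2. Treated and control delta weights were median tumour weight minus staging-day median.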

Series [7] concerns NCI-H522. Kind of series: Antitumor activity against human NCI-H522 cells xenografted in Crl:NU(NCr)-Foxn1 nu mouse assessed as tumor growth inhibition at 50 mg/kg, ip qd administered for 3 consecutive days followed by 2 days of rest for 3 cycles relative to control. In kind it is functional. As to conditions: 48 h, read-out: TGI. An outline of the steps:
as §3

The test system of series [8] is NCI-H522. Kind of series: Antitumor activity against human NCI-H522 cells xenografted in Crl:NU(NCr)-Foxn1 nu mouse assessed as tumor growth inhibition at 40 mg/kg, ip qd administered for 3 consecutive days followed by 2 days of rest for 3 cycles relative to control. In kind it is functional. As to conditions: 48 h, read-out: TGI. Summed up: as §3
The subject of series [9] is HCT-15. Kind of series: Antiproliferative activity against taxane-resistant human HCT15 cells after 72 hrs by CellTiter 96 aqueous nonradioactive cell proliferation assay. As to conditions: HCT-15, 72 h. In kind it is functional, cell-based. An outline of the steps: as §2
Series [10] is described as follows: Toxicity in Crl:NU(NCr)-Foxn1 nu mouse xenografted with human […] cells assessed as mortality at 50 mg/kg, ip qd administered for 3 consecutive days followed by 2 days of rest for 3 cycles. Particulars: in vivo, 48 h. In kind it is organism-based. An outline of the steps: as §1
Series [11] deals with NCI-H69. Kind of series: Antitumor activity against human NCI-H69 cells xenografted in Crl:NU(NCr)-Foxn1 nu mouse assessed as tumor growth inhibition at 70 mg/kg, ip dosed on day 1 followed by 4 days rest and subsequently dosed at 70 mg/kg, ip qd administered for 3 consecutive days followed by 2 days of rest for 2 cycles relative to control. As to conditions: read-out: TGI. In kind it is functional. Summed up:
as §3

Series [12] relates to UO-31. Kind of series: Antiproliferative activity against taxane-resistant human UO31 cells after 72 hrs by CellTiter 96 aqueous nonradioactive cell proliferation assay. In kind it is functional, cell-based. Particulars: UO-31, 72 h.
Series [13] is described as follows: Toxicity in Crl:NU(NCr)-Foxn1 nu mouse xenografted with human NCI-H69 cells assessed as mortality at 60 mg/kg, ip dosed on day 1 followed by 4 days rest and subsequently dosed at 60 mg/kg, ip qd administered for 3 consecutive days followed by 2 days of rest for 2 cycles. In kind it is organism-based. As to conditions: in vivo. Summed up: (§4)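 Female athymic nude mice bearing subcutaneous xenografts started from cultured human tumor cells. Mice were split into vehicle and treatment groups once tumors reached about 75-200 mm3. Dosing was ip at 5-10 mL/kg in 22% ethanol, 38% PEG400, 40% 20 mM Na citrate pH 5.0. Deaths per group were recorded alongside maximum mean bodyweight loss.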

The nature of series [14]: Toxicity in Crl:NU(NCr)-Foxn1 nu mouse xenografted with human Calu6 cells assessed as mortality at 50 mg/kg, ip qd administered for 3 consecutive days followed by 2 days of rest for 4 cycles. In kind it is organism-based. Particulars: in vivo, 48 h. An outline of the steps: as §4
The subject of series [15] is LOX IMVI. Kind of series: Antitumor activity against human LOXIMVI cells xenografted in Crl:NU(NCr)-Foxn1 nu mouse assessed as tumor growth inhibition at 30 mg/kg, ip qd for 7 consecutive days relative to control. In kind it is functional. Particulars: read-out: TGI. An outline of the steps:
as §3

Series [16] concerns NCI/ADR-RES. Kind of series: Potency index, ratio of paclitaxel IC50 to compound IC50 for taxane-resistant human NCI/ADR-RES cells after 72 hrs by CellTiter 96 aqueous nonradioactive cell proliferation assay. In kind it is functional.
Series [17] can be described thus: Toxicity in Crl:NU(NCr)-Foxn1 nu mouse xenografted with human […] cells assessed as mortality at 40 mg/kg, ip qd administered for 3 consecutive days followed by 2 days of rest for 3 cycles. Particulars: in vivo, 48 h. In kind it is organism-based. An outline of the steps: as §1
The nature of series [18]: Toxicity in Crl:NU(NCr)-Foxn1 nu mouse xenografted with human NCI-H460 cells assessed as maximum body weight loss at 40 mg/kg, ip qd administered for 3 consecutive days followed by 2 days of rest for 3 cycles measured after 7 days post dose relative to control. In kind it is organism-based. Particulars: in vivo, 168 h. An outline of the steps:
as §3

Series [19] concerns EKVX. Kind of series: Antiproliferative activity against taxane-resistant human EKVX cells after 72 hrs by CellTiter 96 aqueous nonradioactive cell proliferation assay. In kind it is functional, cell-based.
Series [20] is described as follows: Toxicity in Crl:NU(NCr)-Foxn1 nu mouse xenografted with human LOX-IMVI cells assessed as mortality at 40 mg/kg, ip qd administered for 5 consecutive days. In kind it is organism-based. Particulars: in vivo. An outline of the steps:
as §4

Series [21] in a line: Toxicity in Crl:NU(NCr)-Foxn1 nu mouse xenografted with human LOX-IMVI cells assessed as mortality at 30 mg/kg, ip qd administered for 7 consecutive days. In kind it is organism-based. Particulars: in vivo. Summed up:
as §4

Regarding `C=CC[C@H]1C[C@]2([C@H](C)Cc3cc(O)c(OC)cc3F)OCOC2=CC1=O`, the Drug uptake result in series [1] is recorded as “Active”. The Activity result in [2] was “Non-Toxic”; in [6] it was 3%; in series [10] it was “Non-Toxic”; in series [13], “Non-Toxic”; in series [14], “Non-Toxic”; in series [17], “Non-Toxic”. Also, the Activity in series [18] is listed as 7%; in series [20] it was “Non-Toxic”; in series [21] it was “Non-Toxic”. The half-maximal inhibitory concentration (IC50) – broadly, the concentration that gives 50% inhibition – in series [3] was found to be 8 nM; in [9], 14 nM; in [12] it was 7 nM; in [19] it was 7 nM. Moreover, the “Ratio IC50” value in series [4] is 34; in series [5], 7; in series [16], over 1000. In [7], the inhibition in vivo at 50 mg/kg was 69%. Further, the inhibition in vivo at 40 mg/kg in series [8] is 54%. In series [11], the inhibition in vivo at 70 mg/kg turned out to be 84%. Moreover, in series [15], the inhibition in vivo at 30 mg/kg turned out to be 63%.
